What was measured:
[1] = molecular target: T1, 3-oxo-5-alpha-steroid 4-dehydrogenase 1 (Homo sapiens, UniProt P18405); assay: Inhibition of recombinant steroid 5-alpha-reductase type I
T1 sequence (P18405 whole entry): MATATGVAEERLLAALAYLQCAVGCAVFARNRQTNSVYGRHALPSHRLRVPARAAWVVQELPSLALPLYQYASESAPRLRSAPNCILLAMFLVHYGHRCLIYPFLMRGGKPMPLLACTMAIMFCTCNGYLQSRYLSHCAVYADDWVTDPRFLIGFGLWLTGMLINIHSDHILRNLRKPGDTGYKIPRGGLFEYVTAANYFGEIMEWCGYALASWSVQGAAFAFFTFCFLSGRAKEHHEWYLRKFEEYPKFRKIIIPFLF

[2] = Inhibition of recombinant human adrenal 3-beta-hydroxy-delta-5-steroid dehydrogenase
[3] = molecular target: T2, 3-oxo-5-alpha-steroid 4-dehydrogenase 2 (Homo sapiens, UniProt P31213); assay: Inhibitory activity measured on human steroid 5-alpha-reductase type 2
T2 sequence (P31213 whole entry): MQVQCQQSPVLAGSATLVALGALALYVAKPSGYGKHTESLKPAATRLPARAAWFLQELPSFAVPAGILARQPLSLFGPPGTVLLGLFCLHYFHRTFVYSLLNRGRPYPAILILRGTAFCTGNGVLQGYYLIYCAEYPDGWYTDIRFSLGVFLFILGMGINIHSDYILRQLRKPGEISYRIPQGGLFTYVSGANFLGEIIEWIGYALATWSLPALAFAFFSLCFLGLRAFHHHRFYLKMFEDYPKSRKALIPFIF

[4] = Bioavailability in dog (Beagle) at t1/2 (dose 5 mg/kg i.v.); assay type: ADME, organism-based, Canis lupus familiaris; conditions: in vivo, iv
How it was run: (§1)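 Male beagles dosed intravenously (5 mg/kg for these lines), 2–5 animals. Blood half-life measured in hours after iv dosing; % bioavailability reported alongside.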

[5] = Plasma half life in beagles after iv administration of 5 mg/kg.; assay type: ADME, organism-based, Canis lupus familiaris; parameters: dose 5 mg/kg, route intravenous; conditions: beagle, dog; how it was run: as §1
Rattus norvegicus = assay: % reduction in prostate weight when compared with T-treated controls was measured in castrated rat at 10 mg/kg/day po administration; assay type: functional, Prostate gland
How it was run: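 Castrated male rats, 8 per group, given 10 mg/kg/day orally alongside testosterone. The readout is ventral prostate weight reduction versus testosterone-treated controls, expressed relative to finasteride run as an internal standard in each experiment.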

[6] = molecular target: T1, 3-oxo-5-alpha-steroid 4-dehydrogenase 1; assay: (§2) Inhibition of recombinant Steroid 5-alpha-reductase type I was evaluated as binding affinity of the compound
[7] = molecular target: T3, 3-oxo-5-alpha-steroid 4-dehydrogenase 1 (Rattus norvegicus, UniProt P24008); assay: as §2
T3 sequence (P24008 whole entry): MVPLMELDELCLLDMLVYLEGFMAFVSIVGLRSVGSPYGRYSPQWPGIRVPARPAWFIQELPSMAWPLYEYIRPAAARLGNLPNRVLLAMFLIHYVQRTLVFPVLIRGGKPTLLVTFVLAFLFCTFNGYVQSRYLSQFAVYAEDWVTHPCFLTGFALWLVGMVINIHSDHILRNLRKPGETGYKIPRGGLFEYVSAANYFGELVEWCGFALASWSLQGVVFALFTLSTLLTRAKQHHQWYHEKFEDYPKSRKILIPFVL

[8] = Plasma half life in beagles after iv administration.; conditions: beagle, dog
[9] = Inhibition of […] rat adrenal 3-beta-hydroxy-delta-5-steroid dehydrogenase
How it was run: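 Rat adrenal microsomes from homogenization and differential centrifugation. Started with 8 nM [3H]DHEA, stopped at 15 min with ethanol, and androstenedione measured by radio-HPLC. Kiapp from nonlinear regression, converted to Ki with Km 21 nM.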

[10] = molecular target: T4, 3-oxo-5-alpha-steroid 4-dehydrogenase 2 (Rattus norvegicus, UniProt P31214); assay: Inhibitory activity was measured on rat Steroid 5-alpha-reductase type 2
T4 sequence (P31214 whole entry): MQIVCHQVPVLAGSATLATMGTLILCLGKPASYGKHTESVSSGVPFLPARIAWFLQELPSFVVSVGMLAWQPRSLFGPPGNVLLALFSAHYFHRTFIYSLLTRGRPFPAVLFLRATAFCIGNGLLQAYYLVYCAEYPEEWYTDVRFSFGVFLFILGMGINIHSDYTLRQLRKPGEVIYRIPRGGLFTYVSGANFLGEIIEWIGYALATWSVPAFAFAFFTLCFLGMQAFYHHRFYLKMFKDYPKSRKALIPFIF
How it was run: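 Recombinant rat type 2 5α-reductase, assayed by the same procedure as the human type 2 assay, with changes specific to the rat enzymes.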

[11] = molecular target: T3, 3-oxo-5-alpha-steroid 4-dehydrogenase 1; assay: Inhibition of recombinant Steroid 5-alpha-reductase type I was evaluated as binding affinity (in vitro)
[12] = 4 mg/kg, in the assay text read “dose 4 mg/kg i.v.” for “dose 5 mg/kg i.v.”

Row | Ki [1] [nM] | Ki [2] [nM] | IC50 [3] [nM] | SMILES | further results
1 | 3 | 1500 | < 0.1 | CC(C)(C)c1ccc(C2(NC(=O)[C@H]3CCC4C5CNC6=CC(=O)CC[C@]6(C)C5CC[C@@]43C)CCCC2)cc1 (some centres not stated) | –
2 | 26 | 58 | 0.2 | C[C@]12CCC(=O)C=C1NCC1C2CC[C@@]2(C)C1CC[C@@H]2C(=O)Nc1cc(C(F)(F)F)cc(C(F)(F)F)c1 (some centres not stated) | –
3 | 0.6 | 490 | < 0.1 | C[C@]12CCC(=O)C(Cl)=C1NCC1C2CC[C@@]2(C)C1CC[C@@H]2C(=O)NC1(c2ccc(Cl)cc2)CCCC1 (some centres not stated) | bioavailability ([4]; 5 mg/kg): 74%; half-life [5]: 19 h; Reduction of prostate weight (Rattus norvegicus): 49%
4 | 4.2 | 820 | < 0.1 | CC(C)(C)c1ccc(Br)cc1NC(=O)[C@H]1CCC2C3CNC4=CC(=O)CC[C@]4(C)C3CC[C@@]21C (some centres not stated) | –
5 | 0.6 | 370 | – | C[C@]12CC[C@H]3[C@@H](CNC4=C(Cl)C(=O)CC[C@@]43C)[C@@H]1CC[C@@H]2C(=O)Nc1c(C(F)(F)F)cccc1C(F)(F)F (stereo in doubt; 25) | –
6 | 8 | 7.8 | < 0.1 | CC(C)(C)c1cc(NC(=O)[C@H]2CCC3C4CNC5=CC(=O)CC[C@]5(C)C4CC[C@@]32C)cc(C(C)(C)C)c1 (some centres not stated) | –
7 | 27 | 85 | 0.2 | CC(C)(C)c1ccccc1NC(=O)[C@H]1CCC2C3CNC4=CC(=O)CC[C@]4(C)C3CC[C@@]21C (some centres not stated) | –
8 | 240 | 10 | – | C[C@]12CCC(=O)C=C1NCC1C2CC[C@@]2(C)C1CC[C@@H]2C(=O)Nc1ccccc1 (some centres not stated) | –
9 | 3.4 | 1200 | < 0.1 | CC(C)(C)c1ccc(-c2ccc(Cl)cc2)cc1NC(=O)[C@H]1CCC2C3CNC4=CC(=O)CC[C@]4(C)C3CC[C@@]21C (some centres not stated) | –
10 | 6.7 | 130 | < 0.1 | C[C@]12CCC(=O)C=C1NCC1C2CC[C@@]2(C)C1CC[C@@H]2C(=O)NC1(c2ccc(Cl)cc2Cl)CC1 (some centres not stated) | –
11 | 3.1 | 1800 | < 0.1 | C[C@]12CCC(=O)C=C1NCC1C2CC[C@@]2(C)C1CC[C@@H]2C(=O)NC1(c2ccc(Cl)cc2)CCCCC1 (some centres not stated) | –
12 | 1.5 | 2200 | < 0.1 | CC(C)(C)c1ccc(C2(NC(=O)[C@H]3CCC4C5CNC6=CC(=O)CC[C@]6(C)C5CC[C@@]43C)CCCCC2)cc1 (some centres not stated) | –
13 | – | 160 | – | CC(C)(C)NC(=O)[C@H]1CC[C@H]2[C@@H]3CC=C4C=C(C(=O)O)CC[C@]4(C)[C@H]3CC[C@]12C [EPRISTERIDE] | IC50 [6]: 1600 nM
14 | 4 | 300 | < 0.1 | C[C@]12CCC(=O)C=C1NCC1C2CC[C@@]2(C)C1CC[C@@H]2C(=O)Nc1cc(C(F)(F)F)ccc1C(F)(F)F (some centres not stated) | Ki [7]: 0.27 nM; half-life [8]: 31 h; Ki [9]: 50 nM; bioavailability [4, 12]: 100%; Reduction in prostate weight (Rattus norvegicus): 130%; Ki [10]: 1.1 nM
15 | 0.2 | 19 | < 0.1 | CC1=C2NCC3C(CC[C@@]4(C)C3CC[C@@H]4C(=O)Nc3cc(C(F)(F)F)ccc3C(F)(F)F)[C@@]2(C)CCC1=O (some centres not stated) | –
16 | 4.6 | 830 | < 0.1 | CC(C)(C)c1ccc(-c2ccccc2)cc1NC(=O)[C@H]1CCC2C3CNC4=CC(=O)CC[C@]4(C)C3CC[C@@]21C (some centres not stated) | –
17 | 1100 | 19 | 0.5 | CC(C)(C)c1ccc(-c2ccc(C(F)(F)F)cc2NC(=O)[C@H]2CCC3C4CNC5=CC(=O)CC[C@]5(C)C4CC[C@@]32C)cc1 (some centres not stated) | –
18 | 1.3 | 8900 | < 0.1 | CC(C)(C)c1ccc(-c2ccc(C(C)(C)C)c(NC(=O)[C@H]3CCC4C5CNC6=CC(=O)CC[C@]6(C)C5CC[C@@]43C)c2)cc1 (some centres not stated) | –
19 | 0.5 | 200 | < 0.1 | CC1=C2NCC3C(CC[C@@]4(C)C3CC[C@@H]4C(=O)Nc3cc(C(F)(F)F)ccc3C(C)(C)C)[C@@]2(C)CCC1=O (some centres not stated) | –
20 | 8.8 | 1600 | < 0.1 | CC(C)(C)c1ccc(C(F)(F)F)cc1NC(=O)[C@H]1CCC2C3CNC4=CC(=O)CC[C@]4(C)C3CC[C@@]21C (some centres not stated) | Ki [7]: 0.1 nM; half-life [8]: 8.8 h; Ki [9]: 140 nM; bioavailability [4, 12]: 67%; Reduction in prostate weight (Rattus norvegicus): 100%; Ki [10]: 0.17 nM
21 | 0.2 | 160 | < 0.1 | C[C@]12CC[C@H]3[C@@H](CNC4=C(Cl)C(=O)CC[C@@]43C)[C@@H]1CC[C@@H]2C(=O)Nc1cc(C(F)(F)F)ccc1C(F)(F)F (stereo in doubt; 27) | –
22 | 3.6 | 1500 | < 0.1 | CC(C)(C)c1ccc(C2(NC(=O)[C@H]3CCC4C5CNC6=CC(=O)CC[C@]6(C)C5CC[C@@]43C)CCCCCC2)cc1 (some centres not stated) | –
23 | 7.5 | 760 | < 0.1 | CC(C)(C)c1ccc(Cl)cc1NC(=O)[C@H]1CCC2C3CNC4=CC(=O)CC[C@]4(C)C3CC[C@@]21C (some centres not stated) | –
24 | – | 9000 | < 0.1 | C[C@]12C=CC(=O)NC1CCC1C2CC[C@@]2(C)C1CC[C@@H]2C(=O)NC1(c2ccc(Cl)cc2)CCCC1 (some centres not stated) | IC50 [6]: 0.9 nM
25 | – | 280 | < 0.1 | C[C@]12CCC(C(=O)O)=CC1=CCC1C2CC[C@@]2(C)C1CC[C@@H]2C(=O)NC1(c2ccc(Cl)cc2)CCCC1 (some centres not stated) | IC50 [6]: 60 nM
26 | – | 11000 | – | CC(C)(C)NC(=O)[C@H]1CC[C@H]2[C@@H]3CC[C@H]4NC(=O)C=C[C@]4(C)[C@H]3CC[C@]12C [FINASTERIDE] | half-life [8]: 4.2 h; Ki [9]: 150 nM; IC50 [10]: 0.28 nM; Ki [11]: 6.8 nM
27 | 6.8 | 1600 | < 0.1 | C[C@]12CCC(=O)C=C1NCC1C2CC[C@@]2(C)C1CC[C@@H]2C(=O)NC1(c2ccc(Cl)cc2)CCCC1 (some centres not stated) | half-life [8]: 12 h; Ki [9]: 97 nM; bioavailability ([4]; 5 mg/kg): 79%; Reduction in prostate weight (Rattus norvegicus): 130%; Ki [10]: 0.12 nM; Ki [11]: 0.07 nM
28 | 5.3 | 390 | < 0.1 | CC(C)(C)c1cc(Br)ccc1NC(=O)[C@H]1CCC2C3CNC4=CC(=O)CC[C@]4(C)C3CC[C@@]21C (some centres not stated) | –
29 | 5 | 500 | < 0.1 | CC(C)(C)c1ccc(C(C)(C)C)c(NC(=O)[C@H]2CCC3C4CNC5=CC(=O)CC[C@]5(C)C4CC[C@@]32C)c1 (some centres not stated) | –
